Consider three compounds from paper PMC9633546 (Angewandte Chemie (International Ed. in English), 2022).

≈ marks a conversion by molar mass, not a printed value.

Data set [1] concerns M. abscessus ATCC 19977. In words: MIC assay in 96-well plate format, WT M. abscessus. Conditions: Mycobacteroides abscessus, ATCC19977, read-out: WT Mab MIC. Type of data set: cell-based, Mycobacterium abscessus subsp. abscessus.
Data set [2] concerns Δarr M. abscessus. The data set can be described thus: MIC assay in 96-well plate format, arr-deleted strain. Type of data set: cell-based, Mycobacterium abscessus. Conditions: isogenic arr-deleted M. abscessus ATCC 19977; 90 % growth inhibition.
The test system of data set [3] is Arr Mab. The data set can be described thus: LC-MS/HPLC in vitro validation of ADP-ribosylation. Type of data set: biochemical, M. abscessus. To be noted: 40 minute incubation, 5 µM enzyme. In outline: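 The enzyme was recombinant M. abscessus Arr, cloned, expressed and purified in-house. Enzymatic reactions were analysed by LC-MS, quantifying the remaining rifamycin and its ADP-ribosylated adducts.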

Data set [4] is described as follows: Pharmacokinetics studies in CD-1 mice. The class given is in vivo, mouse.
Data set [5] is described as follows: in vitro. To be noted: plasma.

On to `CC[C@H]1OC(=O)[C@H](C)[C@@H](O[C@H]2C[C@@](C)(OC)[C@@H](O)[C@H](C)O2)[C@H](C)[C@@H](O[C@@H]2O[C@H](C)C[C@H](N(C)C)[C@H]2O)[C@](C)(OC)C[C@@H](C)C(=O)[C@H](C)[C@@H](O)[C@]1(C)O` [clarithromycin], for which, in data set [1], the MIC was 1.45 µM (≈ 1.08 µg/mL). In data set [2], the “Δarr Mab MIC” value is 1.8 µM.

As to `CO[C@H]1/C=C/O[C@@]2(C)Oc3c(C)c(O)c4c(c3C2=O)C2=NC3(CCN(CC(C)C)CC3)NC2=C(NC(=O)/C(C)=C\C=C\[C@H](C)[C@H](O)[C@@H](C)[C@@H](O)[C@@H](C)[C@H](OC(C)=O)[C@@H]1C)C4=O` [rifabutin], the MIC in data set [1] was 1.15 µM (≈ 0.974 µg/mL). For the same compound, the “Δarr Mab MIC” value in data set [2] was determined as 0.031 µM. Moreover, the results for the “ADP-ribosylation upon incubation with Arr Mab and NAD+” value in data set [3] and in data set [3] (listed as Rifabutin) were “completely converted” and “fully converted”, respectively. The V d in data set [4] (CD-1 mice, single dose 10 mg/kg) was 3.51 L/kg. The fAUC/MIC in data set [4] (based on p.o. doses of 10 mg kg^−1) stood at 0.22. Further, the half-life in data set [4] (female, CD-1, mouse, plasma, 10 mg/kg) was 4 h. Further, the fraction unbound in data set [5] worked out at 0.0376.

As to `CO[C@H]1/C=C/O[C@@]2(C)Oc3c(C)c(O)c4c(O)c(c(/C=N/N5CCN(C)CC5)c(O)c4c3C2=O)NC(=O)/C(C)=C\C=C\[C@H](C)[C@H](O)[C@@H](C)[C@@H](O)[C@@H](C)[C@H](OC(C)=O)[C@@H]1C` [rifampicin], the MIC in data set [1] was 5.3 µM (≈ 4.36 µg/mL). Further, in data set [2], the “Δarr Mab MIC” value turned out to be 0.26 µM. Moreover, the “ADP-ribosylation upon incubation with Arr Mab and NAD+” value in data set [3] was “completely converted”.

One may read the MIC as the lowest concentration that inhibits growth of the organism. By half-life is commonly meant how long it takes for the measured level to halve. One may read the fraction unbound as free concentration divided by total concentration. Lower therefore signals little free substance.
